Assay results taken from ChEMBL document CHEMBL2029204, “Latent hit series hidden in high-throughput screening data” (J Med Chem, 2012).
Calls of active or inactive are those of the source. The rule behind the calls is not given here.

Tests used:
Nucleic Acid [1] = assay: Agonist activity at ECMV genomic RNA internal ribosomal entry site in human HuH7 cells after 24 hrs by firefly luciferase reporter gene assay; type: functional, cell-based; conditions: Encephalomyocarditis virus; Huh-7
Summary of the method: (§1)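 Cells carry a bicistronic construct (Neo translated cap-dependently, firefly luciferase under EMCV IRES) and are grown with Geneticin. After 24 h with or without compound, resazurin viability is read first, then cells are lysed and luciferase is quantified (Steady-Glo). Dose response uses eight concentrations from 0 to 10 μM in quadruplicate. Normalization: DMSO 0%, 500 μM benzalkonium chloride −100%. Values reported are AC50, absolute AC50 (activity at −50% for antagonists, 50% for agonists) and Amax (activity at highest concentration).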

Huh-7 = assay: Cytotoxicity against human HuH7 cells after 24 hrs by resazurin reduction assay; type: cell-based; conditions: huh-7, 24 h
Summary of the method: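 Same multiplexed wells as the luciferase readout: cells with the Neo/EMCV-IRES-Fluc construct under Geneticin, exposed to compound for 24 h, then viability is read by non-invasive resazurin reduction before lysis. Eight concentrations from 0 to 10 μM, in quadruplicate. Activity is normalized to DMSO (0%) and 500 μM benzalkonium chloride (−100%).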

Nucleic Acid [2] = assay: Agonist activity at ECMV genomic RNA internal ribosomal entry site in human HuH7 cells assessed as activity measured at the highest concentration after 24 hrs by firefly luciferase reporter gene assay relative to control; type: functional, cell-based; conditions: Encephalomyocarditis virus; Huh-7; summary of the method: as §1
Nucleic Acid [3] = assay: Antagonist activity at ECMV genomic RNA internal ribosomal entry site in human HuH7 cells after 24 hrs by firefly luciferase reporter gene assay; type: functional, cell-based; conditions: Encephalomyocarditis virus; Huh-7; summary of the method: as §1
Nucleic Acid [4] = assay: Antagonist activity at ECMV genomic RNA internal ribosomal entry site in human HuH7 cells after 24 hrs by firefly luciferase reporter gene assay relative to control; type: functional, cell-based; conditions: Encephalomyocarditis virus; Huh-7; summary of the method: as §1

Row | SMILES | Activity (Nucleic Acid [1]) | Activity (Huh-7) | Activity (Nucleic Acid [2]) | Activity (Nucleic Acid [3]) [µM] | Activity (Nucleic Acid [4])
1 | COCCn1c(NC(COC)c2ccc(OC)c(OC)c2)nc2c1c(=O)n(C)c(=O)n2C (configuration not stated) | inactive | Non-toxic | 0.53 | – | –
2 | COc1ccc(OCC(O)CN2CCN(c3ccccc3OC)CC2)c(C(C)(C)C)c1 (configuration not stated) | – | Non-toxic | – | 3.08 | -42
3 | COc1ccccc1N1CCN(CC(O)COc2cccc3ccccc23)CC1 (configuration not stated) [NAFTOPIDIL] | – | Non-toxic | – | 1.48 | -34
4 | COc1ccc2[nH]c3c(c2c1)CCn1c-3nc2cc3sc4c(c3cc2c1=O)CCCCCC4 | 2.16 µM | Non-toxic | 26.2 | – | –
5 | COc1ccc2[nH]c3c(c2c1)CCn1c-3nc2cc3sc4c(c3cc2c1=O)CCCC4 | inactive | Non-toxic | -7.44 | – | –
6 | CCc1cc2cc3c(=O)n4c(nc3cc2s1)-c1[nH]c2ccc(OC)cc2c1CC4 | 0.35 µM | Non-toxic | 33.5 | – | –
7 | COc1ccccc1N1CCN(CC(O)COc2ccc(-c3cc(C#N)c(=O)[nH]c3C)cc2)CC1 (configuration not stated) [SATERINONE] | – | Non-toxic | – | 5.46 | 172
8 | COCCn1c(NC(CO)c2ccc(OC)c(OC)c2)nc2c1c(=O)n(C)c(=O)n2C (configuration not stated) | 42.8 µM | Non-toxic | 346 | – | –
9 | O=c1c2ccccc2nc2n1CCc1c-2[nH]c2ccccc12 [RUTAECARPINE] | 27.6 µM | Non-toxic | 1030 | – | –
